Positions of bridges follow the written chain, without caps; N, C: chain ends. Non-standard residues stand in square brackets, D forms with d. Residues, ends and D or L forms follow the SMILES beside them. Bip(2'-Et-4'-OMe) = CCc1cc(OC)ccc1-c1ccc(C[C@H](N)C(=O)O)cc1; Bip(2'-Me) = Cc1ccccc1-c1ccc(C[C@H](N)C(=O)O)cc1; αMePhe(2,6-F2) = C[C@](N)(Cc1c(F)cccc1F)C(=O)O; Tyr(3-I) = N[C@@H](Cc1ccc(O)c(I)c1)C(=O)O; αMePhe(2-F) = C[C@](N)(Cc1ccccc1F)C(=O)O; hhPhe = N[C@@H](CCCc1ccccc1)C(=O)O; Aad = N[C@@H](CCCC(=O)O)C(=O)O; Aib = CC(C)(N)C(=O)O
Key:
[1] = target: T1, Glucagon-like peptide 1 receptor (Homo sapiens, UniProt P43220); experiment: Agonist activity at human GLP-1R expressed in CHO cells assessed as cAMP accumulation incubated for 30 mins; type: functional, cell-based
T1 sequence (P43220 whole entry): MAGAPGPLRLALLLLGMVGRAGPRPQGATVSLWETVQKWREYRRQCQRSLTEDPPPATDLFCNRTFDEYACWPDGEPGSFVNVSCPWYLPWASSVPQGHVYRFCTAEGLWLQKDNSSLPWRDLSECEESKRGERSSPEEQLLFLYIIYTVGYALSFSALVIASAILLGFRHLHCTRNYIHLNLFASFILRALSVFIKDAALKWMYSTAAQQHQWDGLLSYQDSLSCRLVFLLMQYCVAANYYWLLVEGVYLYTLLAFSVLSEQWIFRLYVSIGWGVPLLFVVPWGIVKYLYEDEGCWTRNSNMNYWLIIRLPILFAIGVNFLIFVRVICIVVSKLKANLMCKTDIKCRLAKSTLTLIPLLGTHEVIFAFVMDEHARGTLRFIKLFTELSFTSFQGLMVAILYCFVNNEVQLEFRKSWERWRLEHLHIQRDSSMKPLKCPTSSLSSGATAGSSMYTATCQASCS
In short: (§1)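 CHO cells stably expressing human GLP-1R, grown in DMEM/F12 with GlutaMAX, PenStrep and Geneticin, were lifted and resuspended in HBSS with 5.56 mM glucose, 0.1% BSA, 0.5 mM IBMX, 5 mM HEPES (final). 1000 cells/well were exposed to compound (10 μM to 100 fM) for 30 min at room temperature. After lysis with tracer/ULight reagents (2 h, room temperature), cAMP was read by LANCE Ultra TR-FRET. Values are geometric means with standard error.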

[2] = target: T1, Glucagon-like peptide 1 receptor; experiment: Agonist activity at human GLP-1R expressed in CHO cells assessed as cAMP accumulation incubated for 30 mins relative to GLP1; type: functional, cell-based; in short: as §1
[3] = target: T1, Glucagon-like peptide 1 receptor; experiment: Displacement of [125I]-18 from human GLP-1R expressed in CHO cell membranes incubated for 120 mins by scintillation counting based radioligand binding assay
[4] = target: T1, Glucagon-like peptide 1 receptor; experiment: Ratio of Ki for displacement of [125I]-18 from human GLP-1R expressed in CHO cell membranes by scintillation counting based radioligand binding assay to EC50 for Agonist activity at human GLP-1R expressed in CHO cells assessed as cAMP accumulation

SMILES: CCc1cc(OC)ccc1-c1ccc(C[C@H](NC(=O)[C@H](CC(=O)O)NC(=O)[C@H](CO)NC(=O)[C@@H](NC(=O)[C@](C)(Cc2ccccc2F)NC(=O)[C@@H]2CCSSCC[C@H](NC(=O)[C@@H](N)Cc3cnc[nH]3)C(=O)N[C@@H](CCC(=O)O)C(=O)NCC(=O)N2)[C@@H](C)O)C(=O)N[C@@H](CCCc2ccccc2)C(N)=O)cc1
- EC50 [1]: 390 nM
- Activity [2]: > 85%
- Ki [3]: 3000 nM

SMILES: CCc1cc(OC)ccc1-c1ccc(C[C@H](NC(=O)[C@@H]2CC(=O)NCCCC[C@H](NC(=O)CNC(=O)[C@H](CCC(=O)O)NC(=O)C(C)(C)NC(=O)[C@@H](N)Cc3cnc[nH]3)C(=O)N[C@@](C)(Cc3ccccc3F)C(=O)N[C@@H]([C@@H](C)O)C(=O)N[C@@H](CO)C(=O)N2)C(=O)N[C@@H](CCCc2ccccc2)C(N)=O)cc1 (H-H[Aib]EGK[αMePhe(2-F)]TSD[Bip(2'-Et-4'-OMe)][hhPhe]-NH2; lactam 5-9)
- EC50 [1]: 68 nM
- Activity [2]: > 85%
- Ki [3]: 59 nM

SMILES: CCc1cc(OC)ccc1-c1ccc(C[C@H](NC(=O)[C@H](CC(=O)O)NC(=O)[C@H](CO)NC(=O)[C@@H](NC(=O)[C@](C)(Cc2ccccc2F)NC(=O)[C@H]2CSSCC[C@H](NC(=O)[C@@H](N)Cc3cnc[nH]3)C(=O)N[C@@H](CCC(=O)O)C(=O)NCC(=O)N2)[C@@H](C)O)C(=O)N[C@@H](CCCc2ccccc2)C(N)=O)cc1
- EC50 [1]: 730 nM
- Activity [2]: > 85%
- Ki [3]: > 8000 nM

SMILES: CCc1cc(OC)ccc1-c1ccc(C[C@H](NC(=O)[C@H](CC(=O)O)NC(=O)[C@H](CO)NC(=O)[C@@H](NC(=O)[C@](C)(Cc2c(F)cccc2F)NC(=O)[C@@H](NC(=O)CNC(=O)[C@H](CCC(=O)O)NC(=O)C(C)(C)NC(=O)[C@@H](N)Cc2cnc[nH]2)[C@@H](C)O)[C@@H](C)O)C(=O)N[C@@H](Cc2ccc(-c3ccccc3C)cc2)C(N)=O)cc1 (H-H[Aib]EGT[αMePhe(2,6-F2)]TSD[Bip(2'-Et-4'-OMe)][Bip(2'-Me)]-NH2)
- EC50 [1]: 0.19 nM
- Activity [2]: > 85%
- Ki [3]: 0.66 nM
- Ratio [4]: 3.5

SMILES: CCc1cc(OC)ccc1-c1ccc(C[C@H](NC(=O)[C@H](CC(=O)O)NC(=O)[C@H](CO)NC(=O)[C@@H](NC(=O)[C@](C)(Cc2ccccc2F)NC(=O)[C@H]2CCSSC[C@@H](NC(=O)[C@@H](N)Cc3cnc[nH]3)C(=O)N[C@@H](CCC(=O)O)C(=O)NCC(=O)N2)[C@@H](C)O)C(=O)N[C@@H](CCCc2ccccc2)C(N)=O)cc1
- EC50 [1]: 81 nM
- Activity [2]: > 85%
- Ki [3]: 550 nM

SMILES: CCc1cc(OC)ccc1-c1ccc(C[C@H](NC(=O)[C@@H]2CCC(=O)NCCCC[C@H](NC(=O)CNC(=O)[C@H](CCC(=O)O)NC(=O)C(C)(C)NC(=O)[C@@H](N)Cc3cnc[nH]3)C(=O)N[C@@](C)(Cc3ccccc3F)C(=O)N[C@@H]([C@@H](C)O)C(=O)N[C@@H](CO)C(=O)N2)C(=O)N[C@@H](CCCc2ccccc2)C(N)=O)cc1 (H-H[Aib]EGK[αMePhe(2-F)]TSE[Bip(2'-Et-4'-OMe)][hhPhe]-NH2; lactam 5-9)
- EC50 [1]: 10 nM
- Activity [2]: > 85%
- Ki [3]: 17 nM

SMILES: CCc1cc(OC)ccc1-c1ccc(C[C@H](NC(=O)[C@H](CC(=O)O)NC(=O)[C@H](CO)NC(=O)[C@@H](NC(=O)[C@](C)(Cc2ccccc2F)NC(=O)[C@@H](NC(=O)CNC(=O)[C@H](CCC(=O)O)NC(=O)C(C)(C)NC(=O)[C@@H](N)Cc2cnc[nH]2)[C@@H](C)O)[C@@H](C)O)C(=O)N[C@@H](Cc2ccc(O)c(I)c2)C(N)=O)cc1 (H-H[Aib]EGT[αMePhe(2-F)]TSD[Bip(2'-Et-4'-OMe)][Tyr(3-I)]-NH2)
- EC50 [1]: 0.045 nM
- Activity [2]: > 85%
- Ki [3]: 6 nM

SMILES: CCc1cc(OC)ccc1-c1ccc(C[C@H](NC(=O)[C@@H]2CCCC(=O)NCCCC[C@H](NC(=O)CNC(=O)[C@H](CCC(=O)O)NC(=O)C(C)(C)NC(=O)[C@@H](N)Cc3cnc[nH]3)C(=O)N[C@@](C)(Cc3ccccc3F)C(=O)N[C@@H]([C@@H](C)O)C(=O)N[C@@H](CO)C(=O)N2)C(=O)N[C@@H](CCCc2ccccc2)C(N)=O)cc1 (H-H[Aib]EGK[αMePhe(2-F)]TS[Aad][Bip(2'-Et-4'-OMe)][hhPhe]-NH2; lactam 5-9)
- EC50 [1]: 95 nM
- Activity [2]: > 85%
- Ki [3]: 300 nM

SMILES: CCc1cc(OC)ccc1-c1ccc(C[C@H](NC(=O)[C@H](CC(=O)O)NC(=O)[C@H](CO)NC(=O)[C@@H](NC(=O)[C@](C)(Cc2ccccc2F)NC(=O)[C@H]2CCSSC[C@H](NC(=O)[C@@H](N)Cc3cnc[nH]3)C(=O)N[C@@H](CCC(=O)O)C(=O)NCC(=O)N2)[C@@H](C)O)C(=O)N[C@@H](CCCc2ccccc2)C(N)=O)cc1
- EC50 [1]: 190 nM
- Activity [2]: > 85%
- Ki [3]: 980 nM

SMILES: CCc1cc(OC)ccc1-c1ccc(C[C@H](NC(=O)[C@H](CC(=O)O)NC(=O)[C@H](CO)NC(=O)[C@@H](NC(=O)[C@](C)(Cc2ccccc2F)NC(=O)[C@@H]2CCSSCC[C@@H](NC(=O)[C@@H](N)Cc3cnc[nH]3)C(=O)N[C@@H](CCC(=O)O)C(=O)NCC(=O)N2)[C@@H](C)O)C(=O)N[C@@H](CCCc2ccccc2)C(N)=O)cc1
- EC50 [1]: 200 nM
- Activity [2]: > 85%
- Ki [3]: 1700 nM

SMILES: CCc1cc(OC)ccc1-c1ccc(C[C@H](NC(=O)[C@@H]2CCCCNC(=O)CC[C@H](NC(=O)CNC(=O)[C@H](CCC(=O)O)NC(=O)C(C)(C)NC(=O)[C@@H](N)Cc3cnc[nH]3)C(=O)N[C@@](C)(Cc3ccccc3F)C(=O)N[C@@H]([C@@H](C)O)C(=O)N[C@@H](CO)C(=O)N2)C(=O)N[C@@H](CCCc2ccccc2)C(N)=O)cc1 (H-H[Aib]EGE[αMePhe(2-F)]TSK[Bip(2'-Et-4'-OMe)][hhPhe]-NH2; lactam 5-9)
- EC50 [1]: 430 nM
- Activity [2]: > 85%
- Ki [3]: 320 nM

SMILES: CCc1cc(OC)ccc1-c1ccc(C[C@H](NC(=O)[C@H](CC(=O)O)NC(=O)[C@H](CO)NC(=O)[C@@H](NC(=O)[C@](C)(Cc2ccccc2F)NC(=O)[C@@H]2CSSC[C@H](NC(=O)[C@@H](N)Cc3cnc[nH]3)C(=O)N[C@@H](CCC(=O)O)C(=O)NCC(=O)N2)[C@@H](C)O)C(=O)N[C@@H](CCCc2ccccc2)C(N)=O)cc1
- EC50 [1]: 670 nM
- Activity [2]: > 85%
- Ki [3]: > 3100 nM

SMILES: CCc1cc(OC)ccc1-c1ccc(C[C@H](NC(=O)[C@H](CC(=O)O)NC(=O)[C@H](CO)NC(=O)[C@@H](NC(=O)[C@](C)(Cc2ccccc2F)NC(=O)[C@H]2CSSCC[C@@H](NC(=O)[C@@H](N)Cc3cnc[nH]3)C(=O)N[C@@H](CCC(=O)O)C(=O)NCC(=O)N2)[C@@H](C)O)C(=O)N[C@@H](CCCc2ccccc2)C(N)=O)cc1
- EC50 [1]: 110 nM
- Activity [2]: > 85%
- Ki [3]: 4800 nM
- Ratio [4]: 43

SMILES: CCc1cc(OC)ccc1-c1ccc(C[C@H](NC(=O)[C@H](CC(=O)O)NC(=O)[C@H](CO)NC(=O)[C@@H](NC(=O)[C@](C)(Cc2ccccc2F)NC(=O)[C@H]2CCSSCC[C@H](NC(=O)[C@@H](N)Cc3cnc[nH]3)C(=O)N[C@@H](CCC(=O)O)C(=O)NCC(=O)N2)[C@@H](C)O)C(=O)N[C@@H](CCCc2ccccc2)C(N)=O)cc1
- EC50 [1]: 1.8 nM
- Activity [2]: > 85%
- Ki [3]: 130 nM

SMILES: CCc1cc(OC)ccc1-c1ccc(C[C@H](NC(=O)[C@@H]2CCCCNC(=O)C[C@H](NC(=O)CNC(=O)[C@H](CCC(=O)O)NC(=O)C(C)(C)NC(=O)[C@@H](N)Cc3cnc[nH]3)C(=O)N[C@@](C)(Cc3ccccc3F)C(=O)N[C@@H]([C@@H](C)O)C(=O)N[C@@H](CO)C(=O)N2)C(=O)N[C@@H](CCCc2ccccc2)C(N)=O)cc1 (H-H[Aib]EGD[αMePhe(2-F)]TSK[Bip(2'-Et-4'-OMe)][hhPhe]-NH2; lactam 5-9)
- EC50 [1]: 320 nM
- Activity [2]: > 85%
- Ki [3]: 1200 nM

SMILES: CCc1cc(OC)ccc1-c1ccc(C[C@H](NC(=O)[C@H](CC(=O)O)NC(=O)[C@H](CO)NC(=O)[C@@H](NC(=O)[C@](C)(Cc2ccccc2F)NC(=O)[C@@H]2CSSC[C@@H](NC(=O)[C@@H](N)Cc3cnc[nH]3)C(=O)N[C@@H](CCC(=O)O)C(=O)NCC(=O)N2)[C@@H](C)O)C(=O)N[C@@H](CCCc2ccccc2)C(N)=O)cc1
- EC50 [1]: 600 nM
- Activity [2]: > 85%
- Ki [3]: 2400 nM

SMILES: CCc1cc(OC)ccc1-c1ccc(C[C@H](NC(=O)[C@H](CC(=O)O)NC(=O)[C@H](CO)NC(=O)[C@@H](NC(=O)[C@](C)(Cc2ccccc2F)NC(=O)[C@H]2CCSSCC[C@@H](NC(=O)[C@@H](N)Cc3cnc[nH]3)C(=O)N[C@@H](CCC(=O)O)C(=O)NCC(=O)N2)[C@@H](C)O)C(=O)N[C@@H](CCCc2ccccc2)C(N)=O)cc1
- EC50 [1]: 0.73 nM
- Activity [2]: > 85%
- Ki [3]: 41 nM

SMILES: CCc1cc(OC)ccc1-c1ccc(C[C@H](NC(=O)[C@H](CC(=O)O)NC(=O)[C@H](CO)NC(=O)[C@@H](NC(=O)[C@](C)(Cc2ccccc2F)NC(=O)[C@@H](NC(=O)CNC(=O)[C@H](CCC(=O)O)NC(=O)C(C)(C)NC(=O)[C@@H](N)Cc2cnc[nH]2)[C@@H](C)O)[C@@H](C)O)C(=O)N[C@@H](CCCc2ccccc2)C(N)=O)cc1 (H-H[Aib]EGT[αMePhe(2-F)]TSD[Bip(2'-Et-4'-OMe)][hhPhe]-NH2)
- EC50 [1]: 0.12 nM
- Activity [2]: > 85%
- Ki [3]: 0.57 nM
- Ratio [4]: 3.5

Reference: ChEMBL document CHEMBL3425455, “Short Hydrophobic Peptides with Cyclic Constraints Are Potent Glucagon-like Peptide-1 Receptor (GLP-1R) Agonists” (J Med Chem, 2015)
